In the library only some 5.7% were active in any assay of this set; here they are far more common.
Calb FLC: affects C. albicans growth with fluconazole | growth inhibition, % (test concentration not listed) | C. albicans CaCi-2 (fluconazole-resistant clinical isolate) + fluconazole, Alamar Blue growth, 48 h | 300,000 compounds, 0.57% hits;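 active = growth inhibition above about 58% in most replicates, limit read from the data, passing the limit was not always enough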;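 note: all wells also contain fluconazole at 8 µg/ml as a sub-toxic cotreatment; 0% = median of DMSO wells and 100% = median of geldanamycin control wells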
CSC inhib: cancer stem cell inhibition; cancer stem cell-like cells viability, luminescence; 300,000 compounds, 1.1% hits; AID 2717; inhibition, % at 7.5 µM; in the data active = inhibition above about 75%; tested in HMLE shEcad cells
Mdm2-MdmX inh: inhibitors of human Mdm2/MdmX interaction; O15151+Q00987; SaOS-2 split-luciferase Mdm2/MdmX complementation, luminescence; inhibition, % at 8 µM; 330,000 compounds, 3% hits;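 active = inhibition of at least 50% at 8 µM in the primary screen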
T cruzi inh: T. cruzi replication inhibition | T. cruzi beta-gal in NIH3T3, luminescence, 90 h | inhibition, % (concentration not given with the values) | 300,000 compounds, 1.4% hits | AID 1885;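 active = mean inhibition across valid replicates above about 55%, limit read from the data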;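 note: signal also drops with host cell toxicity which is not excluded here; 0% = plate median of DMSO wells and 100% = zero luminescence signal; higher percent means less beta-gal luminescence so fewer parasites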
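Material: NIH/3T3 host cells with β-galactosidase reporter T. cruzi; Input: 5,000 host fibroblasts per well; Medium: DMEM, 2% fetal bovine serum; Compound: 50 nL DMSO compound solution per well; Schedule: 3 h host attachment, then at least 90 h co-culture; Detection: luminescent β-galactosidase signal after 60 min lysis.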
Beta apoptosis: blocks beta cell apoptosis. 300,000 compounds, 0.8% hits. INS-1E cytokine-induced death, ATP luminescence, 48 h; percent of positive-control rescue, neutral wells zero. protection from apoptosis, % (concentration not given with the values);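 active = Every replicate reaches about 75%, or at least half do and their mean reaches it too, limit read from the data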;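 note: 0% = cytokine-treated negative control wells and 100% = positive control rescue; higher means more ATP so stronger rescue from cytokine killing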
SKKanGAS inh: inhibitors of SKKanGAS S. pyogenes growth in kanamycin (SK-promoter or general growth effect); BacTiter-Glo, 6 h; inhibition, % at 7.5 µM; 300,000 compounds, 1.3% hits;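 active = mean replicate score, as percent of positive control median, at least 50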;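 note: strain carries kanamycin resistance gene driven by streptokinase promoter and grows in 40 µg/ml kanamycin; loss of luminescence reflects streptokinase promoter inhibition or plain growth inhibition; 0% = median of DMSO wells and 100% = positive control at its reference dose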
* = called active by the depositor; . = no result shown.

SMILES | Calb FLC | CSC inhib | Mdm2-MdmX inh | T cruzi inh | Beta apoptosis | SKKanGAS inh
COc1ccccc1C(=O)NC(=S)Nc1ccc(N2CCN(C(=O)c3ccco3)CC2)cc1 | 2 | 12 | 35 | 20 | 3 | 88*
CS(=O)(=O)c1ccc2nc(NC(=O)c3ccc(NS(=O)(=O)c4cccc([N+](=O)[O-])c4)cc3)sc2c1 | -2 | 18 | 8 | -10 | -2 | 62*
Cc1ccc(O)c(C2=NNC(c3ccc(Cl)cc3)C2)c1 (stereo unspecified) | 78* | 19 | -52 | 4 | 7 | 57*
COc1ccc(C(=O)COC(=O)CCN=C2NS(=O)(=O)c3ccccc32)c(OC)c1 | 4 | -13 | 1 | -10 | . | 2
COc1cccc2sc(N3CCN(C(=O)c4ccc([N+](=O)[O-])o4)CC3)nc12 | 3 | 6 | 22 | 26 | 42 | 12
O=C1CC[C@@H](O)CCN1CC[C@H](Sc1ccc(Br)cc1)c1ccccc1 | . | -4 | -8 | . | -1 | .
Cc1cc(C)c2nc(SCC(=O)Nc3cc(C)on3)c(C)cc2c1 | -41 | 5 | 31 | -10 | -1 | 17
Oc1ccc(Cl)cc1C1=NNC(c2cccs2)C1 (stereo unspecified) | -14 | 28 | 23 | -18 | 6 | 61*
Cc1ccc(S(=O)(=O)N(Cc2ccccc2F)C(=O)N2CCN(C)CC2)cc1 | 9 | -14 | 9 | -6 | . | -10
CC(=O)C[C@@H](O)CC(=O)[C@@H]1OC(=O)[C@@H](C)CCCCc2ccccc21 | . | . | 8 | . | . | .
CN(CC(=O)Nc1ccccc1Cl)C(=O)COC(=O)C1CC1 | 2 | -18 | 4 | 0 | -8 | -4
CCCCNc1c(-c2ccc(OC)c(Sc3ccc(OC)cc3)c2)nc2cnccn12 | . | . | 33 | . | 7 | .
COc1ccc(-c2noc(C(C)NC(=O)c3ccco3)n2)cc1OC (stereo unspecified) | -3 | 3 | 13 | -6 | -2 | 0
CCOc1ccc(/C=N/Nc2cc(N3CCOCC3)nc(C)n2)c(O)c1 | 31 | 4 | 45 | -12 | -3 | 65*
Cc1cccc2sc(NNC(=O)c3cc(=O)c4ccccc4o3)nc12 | 66 | 42 | -96 | 2 | -1 | 85*
CCOC(=O)c1c(NS(=O)(=O)c2ccc(Br)cc2)sc2c1CCC2 | 17 | -2 | 34 | -12 | 9 | 79*
CN(C)CCN(C(=O)c1ccc(S(=O)(=O)N2CCc3ccccc32)cc1)c1nc2ccc(F)cc2s1 | 2 | 3 | -7 | 63* | 8 | 9
Cc1[nH]c(-c2ccccn2)nc(=S)c1Cl | -1 | 9 | 41 | -13 | 15 | 88*
CC(C)Cn1c(N)c(C(=O)CSc2nc3ccccc3c(=O)n2CCCN2CCOCC2)c(=O)n(C)c1=O | -31 | -7 | 19 | 55* | -2 | 9
CN1CCN(c2cc(=O)n(C3CCCCC3)c(=O)[nH]2)CC1 | -1 | 0 | -7 | 4 | -4 | -1
O=C(Nc1ccc(C(=O)O)cc1)Nc1ccc([N+](=O)[O-])cc1 | 5 | -5 | 18 | 6 | . | 10
CN(C)C(=O)c1ccc(NC(=O)c2cccnc2)cc1 | -15 | -3 | 4 | -5 | 96* | -4
COc1ccc(NC(=O)CC2C(=O)N(CCc3ccccc3)C(=S)N2Cc2cccnc2)cc1 (stereo unspecified) | 2 | 21 | 10 | 63* | 7 | -6
Cc1c(C(=O)Nc2nc3ccccc3[nH]2)oc2ccc(Br)cc12 | -11 | -6 | 5 | 56* | 12 | 79*
CCN(CC)C(=O)Cn1cc(C(=O)C(=O)NCCCN2CCCCC2)c2ccccc21 | -2 | 0 | 18 | 5 | -3 | 3
SMILES | Calb FLC | CSC inhib | Mdm2-MdmX inh | T cruzi inh | Beta apoptosis | SKKanGAS inh
CN(CCCC(=O)NCc1ccc2c(c1)OCO2)S(=O)(=O)c1ccc([N+](=O)[O-])cc1 | -5 | 1 | 0 | 40 | -5 | 23
COc1ccc(NC(=O)c2cc3ccccc3cc2O)cc1 | 18 | 87* | -57 | 18 | -11 | 27
Cc1ccccc1-c1ccnc2[nH]n(-c3ccccc3)c(=O)c12 | 79* | -4 | -12 | -4 | 6 | 7
O=C(NCCN1CCOCC1)c1ccncc1 | -3 | -10 | 8 | -1 | -3 | 2
CCOCCCN(C)C1CCN(C(=O)c2oc3ccccc3c2NC(=O)c2ccc(F)cc2)CC1 | -6 | 9 | 2 | 56* | -3 | 2
CC1CCCN(S(=O)(=O)c2ccc(C(=O)Nc3nnc(-c4ccccc4Cl)o3)cc2)C1 (stereo unspecified) | -6 | 22 | 48 | 41 | 16 | 97*
Cc1ccc(S(=O)(=O)N[C@H](C(=O)NC2CCC(C)CC2)C(C)C)cc1 (stereo partly specified) | . | -10 | 19 | . | 4 | .
COc1ccc(NC(=O)c2cc3ccc(O)cc3o/c2=N\O)cc1 | 13 | 75* | -28 | -7 | . | -4
CC(C)N(Cc1ccccc1)C(=O)COC(=O)c1c(F)cccc1F | . | -16 | 8 | . | -3 | .
COc1ccc2c(c1)[nH]c1c(=O)n(/N=C/c3ccc(OC)c(CN4CCCC4)c3)cnc12 | -6 | -22 | 21 | 36 | 7 | 9
O=C(O)CCCCCCCCc1cn(Cc2ccc(C(=O)c3ccccc3)cc2)nn1 | 4 | 61 | 41 | 56* | 20 | 18
Cc1ccc(-c2csc3ncnc(SCC(N)=O)c23)cc1 | -14 | -7 | 27 | -3 | -4 | -5
CS(=O)(=O)c1ccc(S(=O)CC(=O)OCc2ccccc2)c([N+](=O)[O-])c1 (stereo unspecified) | 64 | . | . | 56* | . | -4
COC(=O)CSc1nnc(NC(=O)c2ccc3c(c2)OCO3)s1 | 0 | -8 | 26 | -6 | . | 52*
CC(C)C(=O)c1cn(CC(=O)NCC2CCCO2)c2ccccc12 (stereo unspecified) | 3 | -10 | 7 | -5 | -3 | 1
CCNc1nc(N)nc(Oc2ccc(OCCOc3ccc(Cl)cc3Cl)nn2)n1 | -8 | 21 | 1 | 66* | 4 | -5
COC(=O)c1c(NC(=O)CC2SC(N)=NC2=O)sc2c1CCC(C(C)(C)C)C2 (stereo unspecified) | 22 | 109* | 36 | 43 | 0 | 44
O=C1OC2(c3ccccc31)c1cc(I)c(O)c(I)c1Oc1c2cc(I)c(O)c1I | . | 25 | 16 | . | 27 | .
CCCCN=C(NNc1ccc(Br)cc1)C(=O)OCC | 0 | 136* | 0 | 4 | -7 | 9
Cc1ccc(C)c(-n2c(-c3ccc(Br)cc3)csc2=NC(=O)c2ccccc2F)c1 | . | 3 | -21 | 64* | 12 | -15
